# Laboratory results: ChEMBL document CHEMBL1781987, “Nobilamides A-H, long-acting transient receptor potential vanilloid-1 (TRPV1) antagonists from mollusk-associated bacteria” (J Med Chem, 2011)
# Activity calls are given as the source filed them. The calls are words filed in the database; no cut-off is given here. Bridge positions count the residues as written; N and C are the ends. Square brackets hold non-standard residues; d marks the D form. Peptide text beside a SMILES is read from it. * marks the point of attachment. d(aThr) = C[C@@H](O)[C@@H](N)C(=O)O; Dhb = C/C=C(\N)C(=O)O; Propionyl = CCC(=O)*
# What was measured:
# [1] = molecular target: T1, Transient receptor potential cation channel subfamily V member 1 (Homo sapiens, UniProt Q8NER1); details: HEK293, 375 uM
# [2] = system: Transient receptor potential cation channel subfamily V member 1 (Homo sapiens), Q8NER1 [F660A]; assay: Antagonist activity at human TRPV1 F660A mutant expressed in HEK293 cell assessed as inhibition of capsaicin-induced calcium flux at 375 uM for 30 mins before capsaicin challenge measured after 48 hrs by fluorometric analysis; type: functional, cell-based
# Method in brief: (§1)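 HEK-293 cells on gelatin-coated plates transiently transfected with human TRPV1 mutant plasmid (200 ng/well, lipofection 4 h), then grown 48 h. Fluo-4 loaded at 37°C. […] Fluorescence read 1 min; initial rate (ΔF/sec) and ΔFmax compared with capsaicin-only control.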
# [3] = molecular target: T1, Transient receptor potential cation channel subfamily V member 1; details: HEK293, 375 uM; remark: listed apart in the source
# [4] = system: Transient receptor potential cation channel subfamily V member 1 (Homo sapiens), Q8NER1 [C621A]; assay: Antagonist activity at human TRPV1 C621A mutant expressed in HEK293 cell assessed as inhibition of capsaicin-induced calcium flux at 375 uM for 30 mins before capsaicin challenge measured after 48 hrs by fluorometric analysis; type: functional, cell-based
# Method in brief: as §1
# [5] = molecular target: T1, Transient receptor potential cation channel subfamily V member 1; details: HEK293, 375 uM; remark: listed apart in the source
# [6] = molecular target: T1, Transient receptor potential cation channel subfamily V member 1; assay: Antagonist activity at human TRPV1 expressed in human BEAS-2B cells assessed as inhibition of capsaicin-induced calcium flux at 25 to 1000 uM co-treated with 2.5 uM capsaicin measured after 30 mins by fluorometric analysis; type: functional, cell-based
# Method in brief: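 BEAS-2B cells stably overexpressing human TRPV1, grown to confluence in LHC-9. Loaded 1 h at ~22°C in the dark with Fluo-4 reagent, then washed into LHC-9 with 1 mM probenecid and Trypan Red. […] Fluorescence followed 1 min; rate and ΔFmax versus capsaicin-only control.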
# [7] = system: Transient receptor potential cation channel subfamily V member 1 (Homo sapiens), Q8NER1 [E600V]; assay: Antagonist activity at human TRPV1 E600V mutant expressed in HEK293 cell assessed as inhibition of capsaicin-induced calcium flux at 375 uM for 30 mins before capsaicin challenge measured after 48 hrs by fluorometric analysis; type: functional, cell-based
# Method in brief: as §1
# [8] = molecular target: T1, Transient receptor potential cation channel subfamily V member 1; assay: Antagonist activity at human TRPV1 expressed in human BEAS-2B cells assessed as inhibition of capsaicin-induced calcium flux at 25 to 1000 uM preincubated for 30 mins before 2.5 uM capsaicin challenge measured after 1 min by fluorometric analysis; type: functional, cell-based
# Method in brief: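 Human TRPV1-expressing BEAS-2B cells loaded with Fluo-4 (1 h, ~22°C, dark), then washed into LHC-9 with 1 mM probenecid and Trypan Red containing compound. […] Ca2+ signal tracked 1 min; initial rate and ΔFmax relative to capsaicin-only cells.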
# [9] = system: Transient receptor potential cation channel subfamily V member 1 (Homo sapiens), Q8NER1 [N604A]; assay: Antagonist activity at human TRPV1 N604A mutant expressed in HEK293 cell assessed as inhibition of capsaicin-induced calcium flux at 375 uM for 30 mins before capsaicin challenge measured after 48 hrs by fluorometric analysis; type: functional, cell-based
# Method in brief: as §1
# [10] = system: Transient receptor potential cation channel subfamily V member 1 (Homo sapiens), Q8NER1 [C578A]; assay: Antagonist activity at human TRPV1 C578A mutant expressed in HEK293 cell assessed as inhibition of capsaicin-induced calcium flux at 375 uM for 30 mins before capsaicin challenge measured after 48 hrs by fluorometric analysis; type: functional, cell-based
# Method in brief: as §1
# [11] = system: Transient receptor potential cation channel subfamily V member 1 (Homo sapiens), Q8NER1 [E649A]; assay: Antagonist activity at human TRPV1 E649A mutant expressed in HEK293 cell assessed as inhibition of capsaicin-induced calcium flux at 375 uM for 30 mins before capsaicin challenge measured after 48 hrs by fluorometric analysis; type: functional, cell-based
# Method in brief: as §1
# [12] = molecular target: Transient receptor potential cation channel subfamily V member 1 (Mus musculus) (UniProt Q704Y3); assay: Antagonist activity at TRPV1 channel in C57B1 mouse dorsal root ganglion cells assessed as inhibition of capsaicin-induced calcium flux at 125 uM after 3 hrs by fluorometric analysis in presence of 5.6 ug/ml trafficking inhibitor brefeldin A; type: functional, tissue-based
# [13] = molecular target: Transient receptor potential cation channel subfamily V member 1 (Mus musculus) (UniProt Q704Y3); assay: Antagonist activity at TRPV1 channel in C57B1 mouse dorsal root ganglion cells assessed as inhibition of capsaicin-induced calcium flux at 125 uM after 3 hrs by fluorometric analysis in presence of 6.3 ug/ml transcriptional inhibitor actinomycin D; type: functional, tissue-based
# [14] = molecular target: Transient receptor potential cation channel subfamily V member 1 (Mus musculus) (UniProt Q704Y3); assay: Antagonist activity at TRPV1 channel in C57B1 mouse dorsal root ganglion cells assessed as inhibition of capsaicin-induced calcium flux at 125 uM after 3 hrs by fluorometric analysis in presence of 10 ug/ml translational inhibitor cycloheximide; type: functional, tissue-based
# [15] = molecular target: Transient receptor potential cation channel subfamily V member 1 (Mus musculus) (UniProt Q704Y3); assay: Antagonist activity at TRPV1 channel in C57B1 mouse dorsal root ganglion cells assessed as inhibition of capsaicin-induced calcium flux at 125 uM after 5 mins by fluorometric analysis in presence of at 25 mM of KCl; type: functional, tissue-based
# Method in brief: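 Mouse C57B1 cervical/lumbar DRG neurons, Fura-2 AM calcium imaging at 20–25°C, each neuron analysed separately. […] Final 25 or 100 mM KCl pulses check viability.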
# [16] = molecular target: Transient receptor potential cation channel subfamily V member 1 (Mus musculus) (UniProt Q704Y3); assay: Antagonist activity at TRPV1 channel in C57B1 mouse dorsal root ganglion cells assessed as inhibition of capsaicin-induced calcium flux at 125 uM after 3 hrs by fluorometric analysis; type: functional, tissue-based
# T1 sequence (Q8NER1 whole entry): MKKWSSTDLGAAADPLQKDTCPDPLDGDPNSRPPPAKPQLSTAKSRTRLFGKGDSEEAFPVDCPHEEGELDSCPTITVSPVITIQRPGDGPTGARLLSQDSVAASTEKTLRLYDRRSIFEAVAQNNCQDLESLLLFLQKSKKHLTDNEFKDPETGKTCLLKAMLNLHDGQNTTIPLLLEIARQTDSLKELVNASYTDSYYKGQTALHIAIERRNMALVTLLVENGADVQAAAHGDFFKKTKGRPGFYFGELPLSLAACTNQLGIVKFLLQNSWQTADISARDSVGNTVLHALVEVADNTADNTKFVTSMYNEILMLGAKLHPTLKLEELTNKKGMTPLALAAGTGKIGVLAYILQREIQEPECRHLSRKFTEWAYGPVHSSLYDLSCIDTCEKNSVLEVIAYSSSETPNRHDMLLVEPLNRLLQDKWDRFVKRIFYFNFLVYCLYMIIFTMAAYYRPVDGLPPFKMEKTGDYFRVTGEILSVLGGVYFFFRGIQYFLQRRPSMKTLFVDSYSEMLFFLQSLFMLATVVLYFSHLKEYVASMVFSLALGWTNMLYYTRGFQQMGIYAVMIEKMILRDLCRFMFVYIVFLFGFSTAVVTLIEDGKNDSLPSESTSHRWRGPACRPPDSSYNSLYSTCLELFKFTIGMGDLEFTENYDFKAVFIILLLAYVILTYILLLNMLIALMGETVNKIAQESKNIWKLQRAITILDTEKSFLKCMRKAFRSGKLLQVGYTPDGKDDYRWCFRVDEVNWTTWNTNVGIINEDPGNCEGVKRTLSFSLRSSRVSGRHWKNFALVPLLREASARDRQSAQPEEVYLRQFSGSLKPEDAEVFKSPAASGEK
# Transient receptor potential cation channel subfamily V member 1 (Mus musculus), sequence (Q704Y3 whole entry): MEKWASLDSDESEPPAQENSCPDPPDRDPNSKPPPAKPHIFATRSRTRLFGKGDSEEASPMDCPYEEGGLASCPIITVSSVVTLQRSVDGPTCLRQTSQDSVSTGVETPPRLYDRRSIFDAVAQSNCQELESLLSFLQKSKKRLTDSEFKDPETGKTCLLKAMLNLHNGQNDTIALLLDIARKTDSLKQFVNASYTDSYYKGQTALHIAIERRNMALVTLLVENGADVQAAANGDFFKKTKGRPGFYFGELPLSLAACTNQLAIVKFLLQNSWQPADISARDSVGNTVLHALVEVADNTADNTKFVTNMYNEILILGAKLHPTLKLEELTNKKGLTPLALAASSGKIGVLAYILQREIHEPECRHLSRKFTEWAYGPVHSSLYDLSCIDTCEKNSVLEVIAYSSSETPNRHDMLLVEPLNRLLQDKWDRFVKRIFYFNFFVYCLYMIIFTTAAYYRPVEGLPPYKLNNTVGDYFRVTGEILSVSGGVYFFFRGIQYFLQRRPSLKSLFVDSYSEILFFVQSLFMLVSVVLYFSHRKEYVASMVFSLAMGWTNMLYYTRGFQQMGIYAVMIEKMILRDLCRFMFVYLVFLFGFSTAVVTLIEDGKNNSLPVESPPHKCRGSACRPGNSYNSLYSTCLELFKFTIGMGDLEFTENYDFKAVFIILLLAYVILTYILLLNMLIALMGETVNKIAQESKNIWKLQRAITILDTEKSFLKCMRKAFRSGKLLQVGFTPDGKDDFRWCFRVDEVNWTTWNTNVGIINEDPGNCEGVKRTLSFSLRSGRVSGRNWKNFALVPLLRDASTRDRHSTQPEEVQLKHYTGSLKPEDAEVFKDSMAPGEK
# Transient receptor potential cation channel subfamily V member 1 (Homo sapiens), Q8NER1 [C621A], sequence (Q8NER1 whole entry C621A): as the sequence (Q8NER1 whole entry) above, with C621A counted along it
# Transient receptor potential cation channel subfamily V member 1 (Homo sapiens), Q8NER1 [N604A], sequence (Q8NER1 whole entry N604A): as the sequence (Q8NER1 whole entry) above, with N604A counted along it
# Transient receptor potential cation channel subfamily V member 1 (Homo sapiens), Q8NER1 [F660A], sequence (Q8NER1 whole entry F660A): as the sequence (Q8NER1 whole entry) above, with F660A counted along it
# Transient receptor potential cation channel subfamily V member 1 (Homo sapiens), Q8NER1 [C578A], sequence (Q8NER1 whole entry C578A): as the sequence (Q8NER1 whole entry) above, with C578A counted along it
# Transient receptor potential cation channel subfamily V member 1 (Homo sapiens), Q8NER1 [E649A], sequence (Q8NER1 whole entry E649A): as the sequence (Q8NER1 whole entry) above, with E649A counted along it
# Transient receptor potential cation channel subfamily V member 1 (Homo sapiens), Q8NER1 [E600V], sequence (Q8NER1 whole entry E600V): as the sequence (Q8NER1 whole entry) above, with E600V counted along it
SMILES,inhibition [1],inhibition [2],inhibition [3],inhibition [4],inhibition [5],inhibition [6],inhibition [7],inhibition [8],inhibition [9],inhibition [10],inhibition [11],inhibition [12],inhibition [13],inhibition [14],inhibition [15],inhibition [16]
C/C=C(\NC(=O)[C@H](C)NC(=O)[C@@H](NC(=O)[C@H](NC(=O)[C@H](Cc1ccccc1)NC(=O)[C@@H](CC(C)C)NC(=O)[C@@H](Cc1ccccc1)NC(=O)CC)[C@@H](C)O)C(C)C)C(=O)O (Propionyl-[dF][dL]F[d(aThr)]VA[Dhb]-OH),Active,inactive,inactive,inactive,Active,Active,Active,Active,Active,inactive,Active,,,,,
C/C=C1\NC(=O)[C@H](C)NC(=O)[C@H](C(C)C)NC(=O)[C@H](NC(=O)[C@H](Cc2ccccc2)NC(=O)[C@@H](CC(C)C)NC(=O)[C@@H](Cc2ccccc2)NC(=O)CC)[C@@H](C)OC1=O (Propionyl-[dF][dL]F[d(aThr)]VA[Dhb]; ester 4-C),,inactive,,inactive,,Active,Active,Active,Active,inactive,Active,,,,,
C/C=C(\NC(=O)[C@H](C)NC(=O)[C@@H](NC(=O)[C@H](NC(=O)[C@H](Cc1ccccc1)NC(=O)[C@@H](CC(C)C)NC(=O)[C@@H](Cc1ccccc1)NC(C)=O)[C@@H](C)O)C(C)C)C(=O)O (Ac-[dF][dL]F[d(aThr)]VA[Dhb]-OH),,,,,,,,,,,,inactive,inactive,inactive,Active,inactive
